Here are results for 31 compounds from ChEMBL document CHEMBL3526071, “Predicting phenolic acid absorption in Caco-2 cells: a theoretical permeability model and mechanistic study” (Drug Metab Dispos, 2012).

Series [1] in a line: Apparent permeability from basolateral to apical side in human Caco2 cells at 500 uM at pH 7.4 after 1 hr by HPLC-DAD analysis. In kind it is ADME, cell-based. Particulars: Caco-2, pH 7.4. In short, it runs like this: (§1)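 Differentiated Caco-2 monolayers after 21+ days on Transwells, equilibrated 15 min in HBSS with 1.8 mM CaCl2, pH 7.4. 500 μM compound (from DMSO stock) in the donor, apical or basal. Both sides pH 7.4. 1 h at 37°C, 5% CO2. Receiver measured by HPLC-DAD with recovery correction. Papp calculated from receiver amount over time versus initial donor amount. Mean ± S.D., n = 3.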

Series [2] can be described thus: Efflux ratio of apparent permeability from basolateral to apical side over apical to basolateral side in human Caco2 cells at 500 uM after 1 hr by HPLC-DAD analysis. Particulars: Caco-2. Type of series: ADME, cell-based. On the technique in general: Caco-2 monolayers are a common model of the intestinal barrier.
Series [3] is described as follows: Apparent permeability from apical to basolateral side in human Caco2 cells at 500 uM at pH 7.4 after 1 hr by HPLC-DAD analysis. Conditions: Caco-2, pH 7.4. Type of series: ADME, cell-based. The gist of the method: as §1
Series [4] is described as follows: 1-Octanol-water distribution coefficient, log D of the compound at pH 7.4 by shake flask method. In kind it is physicochemical.
Series [5] in a line: Apparent permeability across human Caco2 cells with high TEER resistance at 500 uM after 1 hr by HPLC-DAD analysis. Type of series: ADME, cell-based. Conditions: Caco-2. In short, it runs like this:
(§2)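 Caco-2 (passages 30–50) seeded at 6 × 10^4 cells/cm2 on 0.4-μm polycarbonate Transwell inserts and grown 21 days. Monolayer resistance varied by 15-min preincubation in HBSS pH 7.4 with 18 μM or 3.6 mM CaCl2. 500 μM compound added apically in HBSS at the same CaCl2. 1 h, 37°C, no stirring. TEER measured before and after, corrected for cell-free insert. Receiver quantified by HPLC-DAD. n = 3.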

Series [6] is described as follows: Apparent permeability across human Caco2 cells with low TEER resistance at 500 uM after 1 hr by HPLC-DAD analysis. Type of series: ADME, cell-based. Conditions: Caco-2. In short, it runs like this: as §2
Series [7] can be described thus: 1-Octanol-water distribution coefficient, log D of the compound at pH 7.4. Type of series: physicochemical.
Series [8] is described as follows: Oral bioavailability in human. Type of series: ADME, organism-based. Particulars: in vivo.
[9] abbreviates: 1-octanol/water, read-out: logD.

Molecules are shown by their SMILES. Where a SMILES comes first, the peptide text is derived from it.

Regarding `O=C(/C=C/c1ccc(O)c(O)c1)O[C@@H]1C[C@](O)(C(=O)O)C[C@@H](OC(=O)/C=C/c2ccc(O)c(O)c2)[C@H]1O`, the Papp B→A (in general, how fast a substance crosses the layer from the basolateral side) at 1 h, 500 µM in series [1] was 0.72 ×10⁻⁶ cm/s. In series [2], the efflux ratio (as a rule, a quotient of directional permeabilities that is used to spot active efflux) at 1 h, 500 µM is 5.4. In addition, the Papp A→B (in general, how fast a substance crosses the layer from the apical side) at 1 h, 500 µM in series [3] stood at 0.14 ×10⁻⁶ cm/s. Further, in series [4], the logD (commonly the decadic logarithm of the distribution of all forms, ionised or not, between an organic phase and buffer at a given pH) is -1.04. The Papp (in general, a coefficient for how fast a substance crosses the barrier) at 1 h, 500 µM in series [5] was determined as 0.05 ×10⁻⁶ cm/s; in series [6] it was 0.68 ×10⁻⁶ cm/s.

With `CC(C)(C)S(=O)(=O)C[C@@H](Cc1ccccc1)C(=O)N[C@@H](Cc1cnc[nH]1)C(=O)N[C@@H](CC1CCCCC1)[C@@H](O)[C@@H](O)C1CC1`, the logD in series [7] (setting [9]) was 2.75.

As to `COc1ccc(/C=C/C(=O)O)cc1OC`, in series [1], the Papp B→A at 1 h, 500 µM came to 21.7 ×10⁻⁶ cm/s. For the same compound, in series [2], the efflux ratio at 1 h, 500 µM was found to be 1.1. In series [3], the Papp A→B at 1 h, 500 µM was determined as 19.9 ×10⁻⁶ cm/s. For the same compound, the logD in series [4] is -1.01.

Regarding `CSc1ccc2ncn(/C=C/C(=O)O)c(=O)c2c1`, in series [7] (setting [9]), the logD was -1.05.

Take `COc1cc(/C=C/C(=O)O[C@@H]2C[C@](O)(C(=O)O)C[C@@H](O)[C@H]2O)ccc1O`: the Papp B→A at 1 h, 500 µM in series [1] worked out at 0.28 ×10⁻⁶ cm/s. For the same compound, in series [2], the efflux ratio at 1 h, 500 µM was 1.1. Moreover, the Papp A→B at 1 h, 500 µM in series [3] came out at 0.25 ×10⁻⁶ cm/s. The logD in series [4] is -2.79. In addition, the Papp at 1 h, 500 µM was 0.31 ×10⁻⁶ cm/s in series [5] and 1.7 ×10⁻⁶ cm/s in series [6].

In the case of `C=CCc1ccccc1OCC(O)CNC(C)C` (centres undefined) [ALPRENOLOL], in series [4], the logD amounted to 1.08.

As for `Cc1c(N(C)C)c(=O)n(-c2ccccc2)n1C` [AMINOPYRINE], the bioavailability (in general, the share of a dose that reaches the circulation, judged against a reference dose that is usually intravenous) in series [8] amounted to 100%.

`CC(=O)Oc1ccccc1C(=O)O` [ASPIRIN] showed a bioavailability in series [8] of 100%.

Take `O=C(O)/C=C/c1ccc(O)c(O)c1` [CAFFEIC ACID]: the Papp B→A at 1 h, 500 µM in series [1] worked out at 1.7 ×10⁻⁶ cm/s. For the same compound, the Papp A→B at 1 h, 500 µM in series [3] was 1.4 ×10⁻⁶ cm/s.

Regarding `O=C(/C=C/c1ccc(O)c(O)c1)O[C@@H]1C[C@](O)(C(=O)O)C[C@@H](O)[C@H]1O` [CHLOROGENIC ACID], the Papp B→A at 1 h, 500 µM in series [1] was 0.33 ×10⁻⁶ cm/s. In addition, the Papp A→B at 1 h, 500 µM in series [3] was 0.38 ×10⁻⁶ cm/s. The same compound showed a logD in series [4] of -3.05. Moreover, the results for the Papp at 1 h, 500 µM in series [5] and in series [6] were 0.25 ×10⁻⁶ cm/s and 0.77 ×10⁻⁶ cm/s, respectively.

As to `CN/C(=N/CCSCc1nc[nH]c1C)NC#N` [CIMETIDINE], the logD in series [7] (setting [9]) was -0.4.

Take `OC[C@H]1OC(O)[C@H](O)[C@@H](O)[C@@H]1O` (some centres undefined) [DEXTROSE]: the logD in series [7] (setting [9]) was -2.83.

As to `CNC[C@H](O)c1ccc(O)c(O)c1` [EPINEPHRINE], in series [7] (setting [9]), the pH-dependent lipophilicity (logD) is -2.59.

`CCOC(=O)C1=C(C)NC(C)=C(C(=O)OC)C1c1cccc(Cl)c1Cl` (centres undefined) [FELODIPINE]: in series [7] (octanol/water), the log distribution coefficient (logD) is 3.48.

With `COc1cc(/C=C/C(=O)O)ccc1O` [FERULATE], the Papp B→A at 1 h, 500 µM in series [1] came out at 10.2 ×10⁻⁶ cm/s. Besides, in series [2], the efflux ratio at 1 h, 500 µM came out at 1. Besides, the Papp A→B at 1 h, 500 µM in series [3] is 10 ×10⁻⁶ cm/s. Further, the log distribution coefficient (logD) in series [4] is -1.19. Besides, the values for the Papp at 1 h, 500 µM in series [5] and in series [6] were 10.8 ×10⁻⁶ cm/s and 11.2 ×10⁻⁶ cm/s, respectively.

With `CC(C)n1c(/C=C/C(O)CC(O)CC(=O)O)c(-c2ccc(F)cc2)c2ccccc21` (centres undefined) [FLUVASTATIN], the logD in series [7] (setting [9]) came out at 1.09.

Consider `NCC(=O)N1CCC[C@H]1C(=O)O` [GLYCYL PROLINE] (H-Gly-Pro-OH), for which the logD in series [7] (setting [9]) was -3.32.

For the compound `COC1=CC(=O)C[C@@H](C)[C@]12Oc1c(Cl)c(OC)cc(OC)c1C2=O` [GRISEOFULVIN], in series [7] (setting [9]), the logD was found to be 2.47.

As for `N=C(N)NCC1COc2ccccc2O1` (centres undefined) [GUANOXAN], in series [7] (setting [9]), the logD was -0.83.

In turn, `N[C@@H](Cc1ccc(O)c(O)c1)C(=O)O` [LEVODOPA] came in with a logD in series [7] (octanol/water) of -1.22.

In turn, `OC[C@@H](O)[C@@H](O)[C@H](O)[C@H](O)CO` [MANNITOL] displayed a bioavailability in series [8] of 16%. Moreover, in series [7] (setting [9]), the logD is -3.1.

Regarding `COCCc1ccc(OCC(O)CNC(C)C)cc1` (centres undefined) [METOPROLOL], the logD in series [4] was -0.24.

In series [7] (octanol/water), `COCC(=O)O[C@]1(CCN(C)CCCc2nc3ccccc3[nH]2)CCc2cc(F)ccc2[C@@H]1C(C)C` [MIBEFRADIL] displayed a logD of 3.66.

`Cc1ccnc2c1NC(=O)c1cccnc1N2C1CC1` [NEVIRAPINE] returned a bioavailability in series [8] above 90%. Besides, in series [7] (setting [9]), the logD was 1.81.

Take `O=C1NC(=O)C(c2ccccc2)(c2ccccc2)N1` [PHENYTOIN]: in series [7] (setting [9]), the logD was 2.5.

Take `CN1C(C(=O)Nc2ccccn2)=C(O)c2ccccc2S1(=O)=O` [PIROXICAM]: the logD in series [7] (setting [9]) is 0.

Consider `CC(=O)Nc1ccc(OCC(O)CNC(C)C)cc1` (centres undefined) [PRACTOLOL], for which the logD in series [7] (setting [9]) was -1.4.

As for `COC(=O)c1ccccc1-c1c2ccc(=N)cc-2oc2cc(N)ccc12` [RHODAMINE123], the logD in series [7] (setting [9]) was determined as 0.53.

Regarding `O=C(O)c1ccccc1O` [SALICYLIC ACID], the logD in series [4] was -2.34; in series [7] (setting [9]) it was -1.44. In addition, in series [8], the bioavailability worked out at 100%.

For the compound `CC(C)(C)NCC(O)COc1ccc(NC(=O)NC2CCCCC2)cc1` (centres undefined) [TALINOLOL], the bioavailability in series [8] was found to be 55%. In addition, the logD in series [7] (setting [9]) came out at 1.1.

Consider `CC(=O)CC(c1ccccc1)c1c(O)c2ccccc2oc1=O` (centres undefined) [WARFARIN], for which the logD in series [7] (setting [9]) was determined as 0.9.
